Published values collected from several papers.
Compare with care: the assays were run in different laboratories.
Target: Serine/threonine-protein kinase MRCK alpha (CDC42BPA, Homo sapiens, UniProt Q5VT25)

| SMILES | assay | setting | measurement | value |
| --- | --- | --- | --- | --- |
| CN1CC(Oc2cnc(C#N)cc2-c2ccn3nc(NC(=O)C4CC4)cc3c2)C1 | enzyme activity, inhibitor | 1 µM | inhibition | -14% |
| COc1cc2ncnc(Nc3ccc(Oc4ccccc4)cc3C)c2cc1OC | enzyme activity, inhibitor | 1 µM | inhibition | 6% |
| Cc1cc(NC(=O)c2cccc3cc(-c4cccc5[nH]nc(N)c45)ccc23)ccc1F | enzyme activity, inhibitor | 0.1 µM | activity vs control | 92% |
| N#CC1(c2ccccn2)CCN(Cc2cc(C(=O)N3CCCC3)c(=O)n3ccccc23)CC1 | cell-free assay, competition with immobilised ligand | 1 µM | remaining binding | 84% |
| Cc1ccc(NC(=O)c2ccc(C)c(C(F)(F)F)c2)cc1C#Cc1nn(C2CCC(O)CC2)c2ncnc(N)c12 (stereo not shown) | cell-free assay, inhibitor | 10 µM | remaining signal | 101% |
| O=C(O)c1cc(-c2ccc(C3CCNCC3)cc2)c2ccc(-c3ccc(C(F)(F)F)cc3)cc2c1 | cell-free assay, competition with immobilised ligand | 1 µM | remaining binding | 100% |
| CC/C(=N\NC(=O)NCc1cccc(O)c1)c1ccc(O)c(C)c1O | enzyme activity, inhibitor | 0.1 µM | inhibition | 49.7% |
| Cc1ccc(Nc2nccc(N(C)c3ccc4c(C)n(C)nc4c3)n2)cc1S(N)(=O)=O | enzyme activity, inhibitor | 10 µM | inhibition | 1% |
| Nc1cnc(N2CCc3cc(S(=O)(=O)Nc4c(F)cc(Cl)cc4F)cc(N4CCCC4=O)c32)nc1 | cell-free assay, competition with immobilised ligand | 1 µM | remaining binding | 100% |
| CC(C)(C)c1nc2c(s1)c1nc(N)ncc1c1ccc(NS(=O)(=O)c3c(F)cccc3F)c(F)c12 | enzyme activity, inhibitor, radiometric | 1 µM | remaining activity | 82% |
| CC(C)(O)[C@H]1CC[C@H](Nc2ccc3ncc(-c4cccc(C(F)(F)F)c4)n3n2)CC1 | enzyme activity, inhibitor | 1 µM | remaining activity | 95.8% |
| CN(C)c1ncnc(-c2ccc3nc(Nc4cc(CN5CCN(C(=O)CC(F)(F)F)CC5)ccn4)[nH]c3c2)c1Cl | cell-free assay, competition with immobilised ligand | 1 µM | remaining binding | 100% |
| CCCOc1ccc(OC)c(F)c1C(=O)c1ccc(C(=O)N[C@@H]2CNC[C@H]2NC(=O)c2ccc3[nH]ncc3c2)cc1 | enzyme activity, inhibitor | 0.5 µM | remaining activity | 27% |
| CNC(=O)c1cc(Oc2ccc(NC(=O)Nc3ccc(Cl)c(C(F)(F)F)c3)cc2)ccn1 | enzyme activity, inhibitor | 0.3 µM | inhibition | 9% |
| c1ccc(N2CCN(Cc3nc4ccccc4[nH]3)CC2)nc1 | cell-free assay, competition with immobilised ligand | 1 µM | remaining binding | 100% |
| O=C1Nc2ccc(Cl)cc2C1=Cc1cc(Cl)c(O)c(Cl)c1 | cell-free assay | 0.5 µM | remaining signal | 96.1% |
| CCN(CC)CCNC(=O)c1c(C)[nH]c(/C=C2\C(=O)Nc3ccc(F)cc32)c1C | enzyme activity, inhibitor | 0.3 µM | inhibition | 8% |
| N#Cc1ccc(Nc2ccc3[nH]c(=O)[nH]c3c2)c(Cl)c1 | cell-free assay, competition with immobilised ligand | 1 µM | remaining binding | 100% |
| CCOc1cc(-c2nncn2C)ccc1Nc1ncc2cc(C)nc(NCC(C)(C)C)c2n1 | enzyme activity, inhibitor, FRET | 1 µM | inhibition | < 15% |
| CS(=O)(=O)CCNCc1ccc(-c2ccc3ncnc(Nc4ccc(OCc5cccc(F)c5)c(Cl)c4)c3c2)o1 | cell-free assay | 0.5 µM | remaining signal | 88.2% |
| CNCc1ccccc1-c1csc([C@@H](C)Nc2nc(C)nc3cc(OC)c(OC)cc23)c1 | cell-free assay, competition with immobilised ligand | 1 µM | remaining binding | 67% |
| Cc1sc(C(=O)NC2COC2)cc1-n1cc(NC(=O)Nc2c(F)cccc2Cl)cn1 | enzyme activity, inhibitor | 10 µM | remaining activity | 104% |
